Test: Toxicity liver stage against HepG2, at 10uM
Format: cell-based
Set-up: test concentration 10 uM, cell line HepG2-A16-CD81EGFP
Details: human, HepG2-A16-CD81EGFP cells; read-out: INHIBITION
Summary of the method: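 Uninfected HepG2-A16-CD81EGFP cells, 3 × 10^3 per well, 1536-well, plated on prespotted compound at 10 μM final, parasite-free screening media added to match infected plates; puromycin 10 μM positive, DMSO 0.5% negative; run in parallel with 48 h PbLuc assay at 37 °C, 5% CO2; viability by CellTiter-Glo luminescence, normalized to controls.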

SMILES | cytotoxicity at 10 µM
CC(C)(C)OC(=O)NC(C)(C)c1noc(Cn2ccnc2)n1 | 8.73%
O=C(CSC1=NS(=O)(=O)c2cc(F)ccc2N1)c1ccccc1 | -10.7%
Oc1ccccc1CN1CCCCCC1c1cccs1 (configuration not stated) | -3.2%
COC(=O)CNC(=O)N1CCN(c2nc3ccccc3n2C)CC1 | -9.46%
Nc1c(N2CCCCC2)ncnc1N1CCOCC1 | 3.66%
Cc1nn(-c2ccc(C(=O)O)cc2)c2c1C(CC(C)C)SCC(=O)N2 (configuration not stated) | -2.43%
COCCNC(=O)Cn1cc(OCc2ccccc2F)c(=O)cc1CO | -173%
CCc1nnc2ccc(N3CCN(S(=O)(=O)c4ccc(C)s4)CC3)nn12 | 1.5%
Cc1ccc(-n2nnc(C(=O)NCC3CCCCC3)n2)cc1 | -3.5%
Cc1nc(C)c(C(=O)Nc2cc(N3CCC(C)CC3)ncn2)s1 | -8.11%
CN(C)C(=O)NCc1ncn2c1CN(S(C)(=O)=O)CCC2 | 11%
O=C(c1nc2c(s1)CCCN2CC1CC1)N1CCCC1 | 15.2%
O=C(Cc1cccs1)N1CCC2(CCCN(CC3CCOCC3)C2)C1 (configuration not stated) | -144%
CCCS(=O)(=O)N1CCC2(CC1)CN(C(=O)N(C)C)c1ccccc12 | -108%
COc1ncnc2c1CCN(Cc1cccc(C)n1)CC2 | -146%
CN1CCc2c(C#N)c(NCc3ccncc3)n3cnnc3c2C1 | 10.8%
CC(=O)c1nn(-c2ccccc2)c(C)c1C(C)=O | 2.27%
O=C(C1CCOC1)N1CC[C@@H](O)[C@@H]1Cc1ccccc1 (some centres not stated) | 9.34%
COC(=O)C1=NOC(Cc2cc(OC)c3c(c2)OCO3)C1 (configuration not stated) | 5.82%
Cc1cccc2c1cnn2CCC(=O)NCC(=O)N(C)C | 7.03%
COc1ccccc1OCCN(C)Cc1c(C2CC2)[nH]c2ncccc12 | 5.62%
CCc1c(C)nc2cc(-c3nccn3C)nn2c1N1CCCC(CO)C1 (configuration not stated) | 3.06%
COc1ccc2nc(C3CC3)cc(C(=O)NCc3ncnn3C)c2c1 | -8.06%

SMILES | cytotoxicity at 10 µM
COc1ccccc1OCc1nc(C(C)C)no1 | 14%
CN(Cc1nnc2ccccn12)C(=O)CC1CCCCC1 | 13.7%
Cn1c(NCc2ccc(C(N)=O)cc2)nc2cc(Cl)ccc21 | 1.42%
CCCC(C)CS(=O)(=O)NCCc1csc(N2CCCC2)n1 (configuration not stated) | 7.47%
CCN1CCCCC1C(=O)N1CCC(OC2CCCC2)CC1 (configuration not stated) | -20.6%
Cc1cc(C)n2c(CNCc3ccc(OC(F)F)cc3)cnc2n1 | -145%
CCOCC(=O)Nc1cc(-c2cccc(F)c2F)n[nH]1 | 0.107%
Cc1nnc(CSc2n[nH]c(-c3ccccn3)n2)o1 | 5.81%
Cc1noc(C)c1C(=O)N(C)C(C)c1ccc(S(C)(=O)=O)cc1 (configuration not stated) | 4.96%
CCN(CC)C(=O)N1CCOCC1c1c(C)nn(C)c1C (configuration not stated) | 11.3%
Cn1cc(NS(=O)(=O)CC2CCCCO2)cn1 (configuration not stated) | -5.41%
CC(C)(C)OCCN1CCCC1c1nc(Cc2ccc(F)cc2)no1 (configuration not stated) | -7.1%
O=C(c1ccoc1)N1CCC(NCc2cccnc2)CC1 | 8.21%
CC(CCc1ccccc1F)C(=O)NS(=O)(=O)CC1CC1 (configuration not stated) | -5.36%
CCC(C)NC(=O)CN1CCC2(CC1)OCCO2 (configuration not stated) | -4.92%
CC(C)NC(=O)CCNC(=O)c1cnc(Cc2ccc(F)cc2)s1 | 2.87%
CCN(C(=O)CSc1ccc(C(F)(F)F)cn1)C1CC1 | 7.77%
CN(C)CCN(Cc1ccc(Cl)cc1)C(=O)c1ccncc1 | 7.99%
COc1cc(NC(=O)c2ccc(Cl)cc2F)c(C(=O)N(C)C)cc1OC | -18.9%
CC(CN1CCCC1=O)NC(=O)c1cc(-c2cccc(Cl)c2)no1 (configuration not stated) | 5.75%
COC(=O)c1ccc(S(=O)(=O)N(C)CC(N)=O)c(Cl)c1 | -1.65%
CC(C)(C)c1nc(CN(CCC2CCCCC2)CC(N)=O)no1 | -3.08%
Cc1nc(C2CCCCC2)sc1C(=O)O | 15%

SMILES | cytotoxicity at 10 µM
Cc1noc(OCCOc2cccc(C#N)c2)n1 | 0.63%
CC(CCS(C)(=O)=O)NC(=O)NCc1ccc2c(c1)CCC2 (configuration not stated) | -143%
CC1CCC(O)(CN2CCN(CCNC(=O)C3CCC3)CC2)CC1 (configuration not stated) | -0.118%
Cc1cc(C)n(C2CN(c3ncnc4[nH]ccc34)C2)n1 | 6.59%
O=C(C1CCCN1S(=O)(=O)C1CCCC1)N1CCSCC1 (configuration not stated) | 4.71%
Cc1nccn1-c1ccc(CNC(=O)c2ccc[nH]2)cn1 | -14.2%
CC(C)NC(=O)CCCn1cnc2ccccc2c1=O | 15.2%
COc1cccc(C2CN(CCc3ccncc3)CCO2)c1 (configuration not stated) | -10.1%
Cc1noc(COCC(=O)Nc2ccc(Br)c(C)n2)n1 | 6.19%
Cc1ccccc1NS(=O)(=O)c1ccc(C(=O)O)cc1F | 7.94%
COc1cc(N2CCC3(CC2)OCC(=O)NC3C)ncn1 (configuration not stated) | 1.95%
CCOC1COC2(CCN(c3ncc(C)cn3)CC2)C1 (configuration not stated) | 7.21%
O=C(c1ccncc1)N1C[C@@H](OCc2cccnc2)[C@H]2OCCC[C@H]21 | 0.866%
Cn1cnc(-c2cc(C(=O)N3CCOCC3)c3ccccn23)c1 | 4.79%
C[C@@H]1CN(C2Cc3ccccc3C2)CC[C@@]1(O)C1CCOCC1 | -4.04%
Cc1cc(C(=O)N2CCCCC2c2nc3cc(F)ccc3[nH]2)nn1C (configuration not stated) | 4.42%
Cc1ccc(-c2ccnc(NC(C)c3n[nH]c(=O)[nH]3)n2)c(C)n1 (configuration not stated) | 1.33%
Cc1nc2c(c(NC3CC3)n1)CCN(C(=O)CCc1cccnc1)CC2 | -9.1%
O=C(NCC(F)F)c1ccc(S(=O)(=O)NCCc2c[nH]cn2)cc1 | -1.99%
CCS(=O)(=O)c1ncc(CN(C)Cc2cccc(OC)c2)n1CCOC | -0.636%
C[C@H](NC(=O)c1cccc(CCC(C)(C)O)c1)C(N)=O | -0.511%
Cc1cc(C(=O)N2CC[C@H](N3CCOCC3)[C@H](CCCO)C2)c(C)n1C | -138%
Cc1ccc(NC(=O)CN[C@H](C(N)=O)C(C)C)cc1F | 11%

SMILES | cytotoxicity at 10 µM
CNC(=O)[C@@H]1C[C@@H](NC(=O)CCCc2cccs2)CN1C1CCOCC1 | -0.828%
Cc1ccccc1N1CCN(C(=O)c2cscn2)C(C)C1 (configuration not stated) | 0.403%
O=C(c1sccc1Cl)N1CCC(Cn2cc(CO)nn2)CC1 | -7.12%
O=c1[nH]c(-c2ccc(Cl)cc2)nc2c1CCNC2 | 4.42%
O=C(COc1cccc(F)c1)N1C[C@H](CO)C[C@H](CN2CCCC2)C1 | 1.76%
Cc1cc(C(F)(F)F)cc(N2CCC3(CCC(=O)N(CCO)C3)CC2)n1 | 8.09%
CC(C)[C@]1(O)CN(C(=O)COCC(N)=O)C[C@H]1C | 7.37%
Cn1ccc2c(-c3nccc(N)n3)ccnc21 | -16%
CC1CN(Cc2nc(Cc3ccccc3F)no2)CCN1C (configuration not stated) | -7.44%
Cn1cc(C(=O)N2CCCC(C(=O)CCc3ccccc3)C2)cn1 (configuration not stated) | -5.16%
NC(=O)c1ccc(C2CCCN2C(=O)CCc2nc3ccccc3s2)s1 (configuration not stated) | -8.8%
Cc1nn(C)c2nc(NC3CCNCC3)sc12 | -10.4%
Cc1cc(CN2CCC(CNC(=O)CN3CCCCCC3)C2)[nH]n1 (configuration not stated) | -131%
COc1cccc2c1OCC(C(=O)N1CCC(NS(C)(=O)=O)CC1)C2 (configuration not stated) | 1.49%
Cc1n[nH]c(C)c1CCC(=O)N1CCc2c(nc[nH]c2=O)C1 | -5%
CN(C)CCNC(=O)c1cnc2c(c1)nc(-c1ccccc1Cl)n2C | 10.6%
Cc1ccc([C@@H]2CN(S(=O)(=O)c3cccs3)C[C@H]2N(C)C)cc1 | -3.12%
CCc1nc(CN2CCN(C(=O)c3csnn3)CC2)cs1 | -9.04%
CCCN(C)S(=O)(=O)N1CCCC1c1ccco1 (configuration not stated) | -8.72%
CCOc1ccc(C(=O)N2CCCC(n3nc(C)nc3C)C2)cc1 (configuration not stated) | -4.34%
COc1cc(C(=O)Nc2cn[nH]c2)ccc1C | -7.33%
CCC(=O)N(C)C1CCN(Cc2ncc(C)c(OC)c2C)CC1 | -9.86%
CC(OCC1CC1)C(=O)N1CCCN(c2ncccc2C#N)CC1 (configuration not stated) | -11.6%

SMILES | cytotoxicity at 10 µM
CN(CCC#N)C(=O)CN1CCCC1c1ccsc1 (configuration not stated) | -5.26%
CCc1nc(C2CCCN2C(=O)c2ccoc2C)no1 (configuration not stated) | -11.6%
O=C(CN1CCC(c2ccnn2CCO)CC1)NCc1cccs1 | -10.4%
CCCc1cc(C(=O)N2CCCC(n3ccnc3C)C2)[nH]n1 (configuration not stated) | -15.6%
Cc1ccn(-c2ccc(C(=O)N3CCCC(C(N)=O)C3)cc2)n1 (configuration not stated) | -5.38%
NC(=O)CN1CCCN(C(=O)Cc2ccc3c(c2)OCO3)CC1 | 2.96%
CC(C)c1nc(C2CCCN2CC(=O)Nc2nncs2)no1 (configuration not stated) | -3.13%
CCc1n[nH]c(C2CN(C(=O)c3ncoc3C(C)C)CCO2)n1 (configuration not stated) | -9.8%
Cc1nc(CN2CCC(N(C)Cc3noc(C4CC4)n3)C2)oc1C (configuration not stated) | -11.1%
CN(C)c1ccnc(C2CCCN2)n1 (configuration not stated) | 1.76%
CC1(C)CC(N(Cc2ccccc2)Cc2ncc[nH]2)CC(C)(C)N1 | 0.385%
O=C(NC1CC1)[C@H]1CC[C@@H]2[C@@H](CCN2CCOCc2ccccc2)O1 | -115%
COCC(=O)N1CCC2(CCN(Cc3ccc(C)cc3)CC2)CC1 | 6.68%
COCCN1C(=O)CC[C@@H]2[C@@H]1CCN2Cc1c(C)noc1C | 6.57%
CNC(=O)[C@H]1C[C@H]2OCC[C@H]2N(CC2CCOCC2)C1 | 6.46%
COc1cc(N2CCC3(CCCN(C(=O)c4cnccn4)C3)C2)ncn1 (configuration not stated) | -2.48%
CCOC[C@]12COC[C@H]1CN(Cc1ccc(F)c(F)c1)C2 | -107%
COCCN1CCO[C@@H]2CN(C(=O)Cc3cccc(F)c3)CC[C@@H]2C1 | 5.95%
COc1ccc(C2Nc3ccccc3N=C3CNC(=O)C32)cc1OC (configuration not stated) | 5.56%
CC(C)CCN1C[C@@H]2C[C@H](C(=O)N3CCCC3)[C@H](C1)O2 | 4.82%

— ChEMBL document CHEMBL4513216, “Probing the Open Global Health Chemical Diversity Library for Multistage-Active Starting Points for Next-Generation Antimalarials” (ACS Infect Dis, 2020)
